Converted amounts (≈) assume the structure as drawn. The source made the active and inactive calls. The rule behind the calls is not given here. Bounds are passed on as bounds.

Assay [1] has as its system Staphylococcus aureus. The experiment in a line: Antibacterial activity against methicillin-resistant Staphylococcus aureus ATCC 33591 after 18 hrs. The class given is functional. The note with it: ATCC 33591, 18 h. In short, it runs like this:
(§1)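 Dilution susceptibility test for aerobic bacteria. Compounds dissolved in DMSO and serially diluted to 10 concentrations (0.125–64 μg/mL) in 96-well plates, run in triplicate. Vancomycin served as control, with six untreated media controls per plate. Incubation at 33 °C for 18 h; MIC read as the lowest concentration inhibiting visible growth.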

Assay [2] concerns Staphylococcus aureus. The assay can be described thus: Bacteriostatic activity against methicillin-resistant Staphylococcus aureus ATCC 33591 after 18 hrs. The class given is functional, organism-based. In short, it runs like this:
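After the 18 h, 33 °C microdilution MIC plate, a sterile swab dipped into each well showing growth inhibition was inoculated onto an LB plate to tell bactericidal from bacteriostatic action.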

In assay [3] the test system is Staphylococcus aureus. The experiment in a line: Bacteriostatic activity against methicillin-susceptible Staphylococcus aureus ATCC 29213 after 18 hrs. The class given is functional, organism-based. In short, it runs like this: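 Broth dilution susceptibility test for aerobic bacteria against MSSA ATCC 29213. Compounds in DMSO, serially diluted to 10 concentrations (0.125−64 μg/mL) in 96-well plates, tested in triplicate with vancomycin control and six untreated media controls per plate. Incubated at 33 °C for 18 h. MIC was the lowest concentration without visible growth. Inhibited wells were swabbed onto LB plates to distinguish bacteriostatic from bactericidal.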

Assay [4] relates to Staphylococcus aureus. The assay can be described thus: Antibacterial activity against methicillin-susceptible Staphylococcus aureus ATCC 29213 after 18 hrs. The class given is functional. The note with it: ATCC 29213, 18 h. The essentials: as §1

As to `CCCCCCCCCCCCCCCCCCCCCCC[C@@H]1CC(=O)N[C@H]([C@H](C)O)C(=O)N[C@@H](C(C)C)C(=O)N[C@@H](C)C(=O)N2CCC[C@@H]2C(=O)N[C@H]([C@@H](C)CC)C(=O)N[C@@H](C(C)C)C(=O)N[C@@H]([C@@H](C)OC)C(=O)O1` [PEPTIDOLIPIN B], in the assay with Staphylococcus aureus [1], the MIC amounted to 64 µg/mL (≈ 58.7 µM). The outcome in the assay with Staphylococcus aureus [2] and with Staphylococcus aureus [3] was Active.
For `CCCCCCCCCCCCCCCCCCCCCCCCCCC[C@@H]1CC(=O)N[C@H]([C@H](C)O)C(=O)N[C@@H](C(C)C)C(=O)N[C@@H](C)C(=O)N2CCC[C@@H]2C(=O)N[C@H]([C@@H](C)CC)C(=O)N[C@@H](C(C)C)C(=O)N[C@@H]([C@@H](C)OC)C(=O)O1` [PEPTIDOLIPIN D], the minimum inhibitory concentration (MIC) in the assay on Staphylococcus aureus [1] and against Staphylococcus aureus [4] was more than 64 µg/mL in each case.
For `CCCCCCCCCCCCCCCCCCCCCCCCC[C@@H]1CC(=O)N[C@H]([C@H](C)O)C(=O)N[C@@H](C(C)C)C(=O)N[C@@H](C)C(=O)N2CCC[C@@H]2C(=O)N[C@H]([C@@H](C)CC)C(=O)N[C@@H](C(C)C)C(=O)N[C@@H]([C@@H](C)OC)C(=O)O1` [PEPTIDOLIPIN C], the MIC in the assay with Staphylococcus aureus [1] and against Staphylococcus aureus [4] was more than 64 µg/mL throughout.
On to `CCCCCCCC/C=C\CCCCCCCCCCCCCCC[C@@H]1CC(=O)N[C@H]([C@H](C)O)C(=O)N[C@@H](C(C)C)C(=O)N[C@@H](C)C(=O)N2CCC[C@@H]2C(=O)N[C@H]([C@@H](C)CC)C(=O)N[C@@H](C(C)C)C(=O)N[C@@H]([C@@H](C)OC)C(=O)O1` [PEPTIDOLIPIN E], for which inhibition of growth in the assay on Staphylococcus aureus [4] (MIC) required 64 µg/mL (≈ 57.3 µM). Also, the result with Staphylococcus aureus [2] and with Staphylococcus aureus [3] was Active.

Values taken from ChEMBL document CHEMBL2034958, “Peptidolipins B-F, antibacterial lipopeptides from an ascidian-derived Nocardia sp” (2012).
